Screens as filed in PubChem BioAssay.
Compounds with a hit are over-represented: about 4% of the library has one in this group of screens.
ERa coact pot: enhances coactivator binding to human estrogen receptor alpha. P03372. TR-FRET ERalpha-LBD/SRC-Cy5 coactivator binding, 2 h; 100 = basal binding, no effect. coactivator binding (% of control), % at 25.6 µM. 86,000 tested, 1.3% active. AID 639; in the data active means activity above about 200%;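 further: binding measured in presence of low estradiol as agonist stimulus; 0% = peptide alone without receptor and 100% = receptor with peptide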
ERa SRC1 inh: ER-alpha (human) coactivator binding inhibition; TR-FRET ER-alpha LBD / SRC-1 peptide, estradiol-bound; inhibition, % at 25.6 µM; P03372; 86,000 tested, 1.7% active; in the data active means inhibition above about 50%;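 further: 0% = receptor plus peptide control and 100% = peptide only without receptor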
Rev-RRE block: HIV Rev-RRE protein-RNA interaction inhibition; P05866; Rev peptide-RRE RNA binding, FRET; inhibition, % at 8 µM; 97,000 tested, 0.79% active; AID 704;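 active means inhibition above the screen-wide mean plus 3 SD, cut at about 35% in these data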;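 further: 0% = median DMSO wells and 100% = median Neomycin B control wells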
Target sequence (P05866 whole entry, looked up): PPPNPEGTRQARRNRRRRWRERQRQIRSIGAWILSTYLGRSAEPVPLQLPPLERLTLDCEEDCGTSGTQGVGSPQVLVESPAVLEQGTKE
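System: Cy5-labelled duplex RRE RNA binding fluorescein-labelled HIV Rev peptide; Signal: fluorescein-to-Cy5 FRET, 480 nm excitation; Also added: labelled Rev peptide; Compound: one concentration, 8 µM nominal; Buffer or medium: HEPES pH 7.5 salt buffer with EDTA; Read-out: % inhibition of FRET ratio versus controls; Schedule: 5 min preincubation and 15 min binding, 25 °C.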
Smad3 inh: inhibitors of human Smad3 transcription factor binding; TR-FRET Smad3/Dy647-FoxH1 peptide binding, europium anti-His; inhibition, % at 25 µM; 88,000 tested, 0.29% active; AID 630;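 active means compounds that reduce the energy-transfer binding signal between the protein and its labelled peptide by more than half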;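 further: 0% = Smad3 plus labelled peptide maximal FRET and 100% = peptide-only background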
Target sequence (P84022 whole entry, looked up): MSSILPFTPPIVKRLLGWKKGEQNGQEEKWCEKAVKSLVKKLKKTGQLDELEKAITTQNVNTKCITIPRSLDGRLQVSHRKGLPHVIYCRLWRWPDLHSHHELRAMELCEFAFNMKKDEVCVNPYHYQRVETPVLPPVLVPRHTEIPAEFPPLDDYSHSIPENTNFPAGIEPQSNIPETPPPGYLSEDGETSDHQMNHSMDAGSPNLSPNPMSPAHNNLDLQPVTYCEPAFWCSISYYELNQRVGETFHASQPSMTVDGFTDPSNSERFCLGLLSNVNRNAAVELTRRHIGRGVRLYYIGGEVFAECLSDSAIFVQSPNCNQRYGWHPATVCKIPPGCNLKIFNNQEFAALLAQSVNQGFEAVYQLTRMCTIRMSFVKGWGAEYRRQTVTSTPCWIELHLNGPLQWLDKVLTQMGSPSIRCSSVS
FAK blocker: FAK (human) kinase inhibition; AID 727; 97,000 tested, 0.84% active; inhibition, %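 (tested at 7 µM)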; biochemical FAK kinase activity assay; Q05397; in the data active means inhibition above about 19%;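 further: 0% = DMSO and 100% = reference compound high control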
ERb SRC1 inh: blocks coactivator binding to human estrogen receptor beta; inhibition, % at 25.6 µM; 86,000 tested, 1.3% active; Q92731; AID 633; TR-FRET ER-beta LBD / SRC1-Cy5 peptide binding; receptor agonist-loaded with 1 µM estradiol;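 active means compounds whose percent inhibition of the receptor-coactivator binding signal exceeds about 50% in the single-dose screen, limit read from the data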;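 further: 0% = receptor plus peptide wells without compound and 100% = peptide-only wells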
Starred values were filed as active, the others as inactive; [ ] = dose if it differs, or a comment.

What do the screens show for `O=Cc1ccc2oc3nc4n(c(=O)c3c(=O)c2c1)CCCS4`?
ERa coact pot: 153; ERa SRC1 inh: 66*; Rev-RRE block: -12; Smad3 inh: 14; FAK blocker: 15; ERb SRC1 inh: 58*

What do the screens show for `O=C(Cn1cnc2scc(-c3ccccc3)c2c1=O)N1CCOCC1`?
ERa coact pot: 110; ERa SRC1 inh: 25; Rev-RRE block: 1; Smad3 inh: -4; FAK blocker: 0; ERb SRC1 inh: 25

How did CN(C)c1ccc(/C=C2\C(=O)N(c3ccc([N+](=O)[O-])cc3)N=C2N2CCOCC2)cc1 do in these assays?
ERa coact pot: 91; ERa SRC1 inh: -40; Rev-RRE block: 5; Smad3 inh: -10; FAK blocker: 20*; ERb SRC1 inh: -4

Results for CCOC(=O)c1c(NC(=O)CSc2nnc(C)s2)sc2c1CCN(C)C2 ?
ERa coact pot: 92; ERa SRC1 inh: 85*[fluorescence artefact?]; Rev-RRE block: 40*; Smad3 inh: 5; FAK blocker: 19; ERb SRC1 inh: 48

How did Cc1nc(-c2ccccc2)nc2[nH]c(-c3ccccc3)cc(=O)c12 do in these assays?
ERa coact pot: 334*[fluorescence artefact?]; ERa SRC1 inh: 24; Rev-RRE block: 5; Smad3 inh: 5; FAK blocker: 1; ERb SRC1 inh: 44

What do the screens show for `O=C(c1cccc(Cl)c1)N(Cc1cccs1)C1CCS(=O)(=O)C1` (stereo not given)?
ERa coact pot: 108; ERa SRC1 inh: 0; Rev-RRE block: -2; Smad3 inh: 1; FAK blocker: -1; ERb SRC1 inh: -1

Results for Oc1ccccc1-c1nc(N2CCN(Cc3ccccc3)CC2)c2ccccc2n1 ?
ERa coact pot: 237*[fluorescence artefact?]; ERa SRC1 inh: -12; Rev-RRE block: 9; Smad3 inh: -2; FAK blocker: 0; ERb SRC1 inh: -3

Results for COc1ccc(CCNC(=O)c2ccc3c(=O)n(Cc4ccco4)c(=S)[nH]c3c2)cc1OC ?
ERa coact pot: 75; ERa SRC1 inh: 61*[fluorescence artefact?]; Rev-RRE block: 4; Smad3 inh: -2; FAK blocker: 4; ERb SRC1 inh: 40

Results for Cc1cc2oc(=O)cc(CN3CCOCC3)c2cc1C ?
ERa coact pot: 104; ERa SRC1 inh: -14; Rev-RRE block: 3; Smad3 inh: 9; FAK blocker: -1; ERb SRC1 inh: -16

How did COc1ccccc1N(C(=O)c1snc(C(N)=O)c1N)C(C(=O)NC1CCCC1)c1ccco1 (stereo not given) do in these assays?
ERa coact pot: 81; ERa SRC1 inh: 1; Rev-RRE block: -2; Smad3 inh: 8; FAK blocker: 7; ERb SRC1 inh: -7

How did Nc1nc(SCC(=O)O)[nH]c(=O)c1N do in these assays?
Smad3 inh: 2

What do the screens show for `Cc1ccc2[nH]c(=O)c(C(c3nnnn3C(C)(C)C)N(Cc3ccco3)CC3CCCO3)cc2c1` (stereo not given)?
ERa coact pot: 127; ERa SRC1 inh: -18; Rev-RRE block: 1; Smad3 inh: -6; FAK blocker: 0; ERb SRC1 inh: -7

Results for N#Cc1ccc(NC(=O)c2sc3cc(C(F)(F)F)cnc3c2-c2cccs2)cc1 ?
ERa coact pot: 330*[fluorescence artefact?]; ERa SRC1 inh: 18; Rev-RRE block: 10; Smad3 inh: 5; FAK blocker: -1; ERb SRC1 inh: 17

Results for Cc1ccc(S(=O)(=O)c2c(N)n(CCN3CCOCC3)c3nc4ccccc4nc23)cc1C ?
ERa coact pot: 140; ERa SRC1 inh: 22; Rev-RRE block: 4; Smad3 inh: 7; FAK blocker: -1; ERb SRC1 inh: 29

How did COCc1nnc(NC(=O)c2ccc(S(=O)(=O)N(C)C3CCCCC3)cc2)o1 do in these assays?
ERa coact pot: 105; ERa SRC1 inh: -5; Rev-RRE block: 2; Smad3 inh: 0; FAK blocker: -5; ERb SRC1 inh: -1

Results for Cc1ccc2cc(/C=C3\N=C(c4ccccc4)OC3=O)c(N3CCOCC3)nc2c1 ?
Rev-RRE block: 39*; FAK blocker: -3

What do the screens show for `Cc1nc(SCC(=O)c2ccccc2)c(C#N)c(-c2ccco2)c1C(=O)NCc1ccco1`?
ERa coact pot: 236*; ERa SRC1 inh: 18; Smad3 inh: 3; ERb SRC1 inh: 19

Results for Cc1ccc(N2C(=O)[C@@H]3[C@H](C2=O)C2CCCN2[C@@H]3C(=O)c2ccccc2)cc1 (stereo not given in full) ?
ERa coact pot: 100; ERa SRC1 inh: 4; Smad3 inh: 7; ERb SRC1 inh: 5

Results for O=C(Nc1nc(-c2cccs2)cs1)c1ccc(S(=O)(=O)N2CCCC2)cc1 ?
ERa coact pot: 190; ERa SRC1 inh: 13; Rev-RRE block: 2; Smad3 inh: 10; FAK blocker: -6; ERb SRC1 inh: 51*[fluorescence artefact?]

How did CCOC(=O)c1c(C)[nH]c(C)c1C(=O)COC(=O)CCOc1ccccc1OC do in these assays?
ERa coact pot: 80; ERa SRC1 inh: 21; Rev-RRE block: 1; Smad3 inh: 7; FAK blocker: 0; ERb SRC1 inh: 58*

Results for CCOC(=O)C1=C(C)OC(N)=C(C#N)C1C1CCCCC1 (stereo not given) ?
ERa coact pot: 74; ERa SRC1 inh: 9; Smad3 inh: -6; ERb SRC1 inh: 13

What do the screens show for `COc1ccc(NC(=O)Nc2ccc(N(C)C)cc2)cc1`?
ERa coact pot: 75; ERa SRC1 inh: 28; Rev-RRE block: 20; Smad3 inh: 6; FAK blocker: 3; ERb SRC1 inh: 52*[fluorescence artefact?]

Results for Cc1ccc(-c2nn(C)c(=O)c3ccccc23)cc1CNC(=O)Cn1nc(-c2ccccc2)c2ccccc2c1=O ?
ERa coact pot: 89; ERa SRC1 inh: 68*[fluorescence artefact?]; Rev-RRE block: 0; Smad3 inh: 26; FAK blocker: 11; ERb SRC1 inh: 48

What do the screens show for `COc1cccc(C2=CC(c3ccc(N(C)C)cc3)n3ncnc3N2)c1` (stereo not given)?
ERa coact pot: 71; ERa SRC1 inh: 15; Rev-RRE block: 34; Smad3 inh: 12; FAK blocker: -1; ERb SRC1 inh: 15

Results for CCOC(=O)CCC(NC(=O)c1ccc(NCN2C(=O)CCC2=O)cc1)C(=O)OCC (stereo not given) ?
ERa coact pot: 61; ERa SRC1 inh: 29; Rev-RRE block: 2; Smad3 inh: 0; FAK blocker: 0; ERb SRC1 inh: 54*

Results for OCCCc1nc2n(n1)C(c1cccs1)C=C(c1ccc(Br)cc1)N2 (stereo not given) ?
ERa coact pot: 83; ERa SRC1 inh: 16; Rev-RRE block: 135*[fluorescence artefact?]; Smad3 inh: 12; FAK blocker: 2; ERb SRC1 inh: 3

What do the screens show for `CCCCn1c(=O)c(-c2ccccc2)c(O)c2ccccc21`?
ERa coact pot: 117; ERa SRC1 inh: -16; Rev-RRE block: 3; Smad3 inh: 5; FAK blocker: 0; ERb SRC1 inh: -24

Results for CCOC(=O)c1ccc2[nH]cc(C(C)=O)c(=O)c2c1 ?
ERa coact pot: 93; ERa SRC1 inh: 7; Rev-RRE block: 53*; Smad3 inh: 11; FAK blocker: 6; ERb SRC1 inh: 12

Results for CN1CCN(CCCN)CC1 ?
Smad3 inh: -5
